Measured values published in ChEMBL document CHEMBL1155540, “The discovery and SAR of indoline-3-carboxamides--a new series of 5-HT6 antagonists” (Bioorg Med Chem Lett, 2010).

Legend:
[1] = biological target: 5-hydroxytryptamine receptor 6 (Homo sapiens, UniProt P50406); assay: Displacement of [3H]LSD from human 5HT6 receptor expressed in CHO cells
[2] = Intrinsic clearance in rat liver microsome measured per mg of protein; type: ADME; conditions: liver microsomes
[3] = Oral bioavailability in Wistar rat at 10 mg/kg; type: ADME, organism-based; conditions: in vivo
Summary of the method: (§1)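 Male Wistar rats dosed 1 mg/kg iv or 10 mg/kg po; vehicle 5% DMA / 95% saline. Plasma pharmacokinetic parameters derived and given as mean with SD.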

[4] = Elimination half life in Wistar rat at 1 mg/kg, iv; type: ADME, organism-based; design: dose 1 mg/kg, route intravenous; conditions: in vivo, read-out: beta t1/2 (converted)
Summary of the method: as §1

[5] = organism: Homo sapiens; assay: Plasma protein binding in human; conditions: read-out: PPB (converted)
[6] = Plasma protein binding in rat; conditions: read-out: PPB (converted)
[7] = biological target: Voltage-gated inwardly rectifying potassium channel KCNH2 (Homo sapiens, UniProt Q12809); assay: Displacement of [3H]dofetolide from human ERG channel in HEK293 cells; type: cell-based
Voltage-gated inwardly rectifying potassium channel KCNH2, sequence (Q12809 whole entry): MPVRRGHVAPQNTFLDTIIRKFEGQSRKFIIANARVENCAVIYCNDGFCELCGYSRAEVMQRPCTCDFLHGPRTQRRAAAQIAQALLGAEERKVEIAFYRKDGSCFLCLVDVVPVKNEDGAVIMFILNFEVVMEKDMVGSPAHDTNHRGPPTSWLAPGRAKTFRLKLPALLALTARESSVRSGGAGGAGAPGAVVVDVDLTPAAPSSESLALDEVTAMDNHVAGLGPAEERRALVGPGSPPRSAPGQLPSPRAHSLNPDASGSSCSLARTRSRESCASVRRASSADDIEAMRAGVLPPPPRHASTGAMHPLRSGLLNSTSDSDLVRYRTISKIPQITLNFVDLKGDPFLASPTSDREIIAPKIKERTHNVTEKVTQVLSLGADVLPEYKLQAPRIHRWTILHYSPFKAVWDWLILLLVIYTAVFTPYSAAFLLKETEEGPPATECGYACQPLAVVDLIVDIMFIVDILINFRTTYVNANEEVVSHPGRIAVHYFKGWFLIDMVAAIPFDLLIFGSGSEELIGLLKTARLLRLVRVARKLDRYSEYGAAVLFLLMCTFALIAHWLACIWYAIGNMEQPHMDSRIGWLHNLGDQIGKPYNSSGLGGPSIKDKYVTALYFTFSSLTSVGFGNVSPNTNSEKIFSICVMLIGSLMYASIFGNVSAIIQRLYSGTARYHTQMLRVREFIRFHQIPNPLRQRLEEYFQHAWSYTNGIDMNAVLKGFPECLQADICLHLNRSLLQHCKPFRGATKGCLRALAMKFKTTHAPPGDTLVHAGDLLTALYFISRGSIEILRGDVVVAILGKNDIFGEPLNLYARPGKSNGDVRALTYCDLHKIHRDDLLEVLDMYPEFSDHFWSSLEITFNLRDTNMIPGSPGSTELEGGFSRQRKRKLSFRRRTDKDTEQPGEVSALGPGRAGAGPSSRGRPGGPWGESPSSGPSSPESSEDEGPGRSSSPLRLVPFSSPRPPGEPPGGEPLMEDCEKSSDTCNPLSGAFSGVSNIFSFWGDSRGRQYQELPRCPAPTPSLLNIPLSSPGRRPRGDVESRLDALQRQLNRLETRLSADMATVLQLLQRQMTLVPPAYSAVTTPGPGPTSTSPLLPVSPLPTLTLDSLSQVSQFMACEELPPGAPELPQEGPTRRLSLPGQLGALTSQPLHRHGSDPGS
Summary of the method: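 Affinity for cardiac K+ channel determined by displacement of tritiated dofetolide in membrane homogenate from HEK-293 cells expressing hERG channel; reported as pKi.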

[8] = Volume of distribution at steady state in Wistar rat at 1 mg/kg, iv; type: ADME, organism-based; design: dose 1 mg/kg, route intravenous; conditions: in vivo, read-out: Vdss
Summary of the method: as §1

[9] = Clearance in Wistar rat at 1 mg/kg, iv; type: ADME, organism-based; design: dose 1 mg/kg, route intravenous; conditions: in vivo
Summary of the method: as §1

[10] = Intrinsic clearance in human liver microsome measured per mg of protein; type: ADME; conditions: liver microsomes
[11] = Permeability from apical to basolateral side of the human Caco-2 membrane; type: ADME, cell-based; conditions: read-out: permeability
[12] = system: Hepatocyte; assay: Intrinsic clearance in rat hepatocytes; type: ADME, cell-based, Liver
[13] = system: Hepatocyte; assay: Intrinsic clearance in human hepatocytes; type: ADME, cell-based, Liver
[14] = Permeability from basolateral to apical side of the human Caco-2 membrane; type: ADME, cell-based; conditions: read-out: permeability

5-hydroxytryptamine receptor 6, sequence (P50406 whole entry): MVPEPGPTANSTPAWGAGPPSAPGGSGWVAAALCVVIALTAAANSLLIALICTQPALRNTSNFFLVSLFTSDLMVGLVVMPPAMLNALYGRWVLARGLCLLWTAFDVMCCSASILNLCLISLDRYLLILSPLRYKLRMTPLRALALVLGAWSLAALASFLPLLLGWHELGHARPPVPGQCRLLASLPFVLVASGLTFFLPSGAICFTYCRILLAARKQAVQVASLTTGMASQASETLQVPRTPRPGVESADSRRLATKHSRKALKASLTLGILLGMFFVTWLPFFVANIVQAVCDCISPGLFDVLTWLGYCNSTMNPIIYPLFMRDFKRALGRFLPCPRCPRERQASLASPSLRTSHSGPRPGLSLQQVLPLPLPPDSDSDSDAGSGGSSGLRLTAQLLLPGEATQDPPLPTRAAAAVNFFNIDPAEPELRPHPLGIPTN

Ki [1] [nM]	Compound	also measured
316	Cc1cnc2c(S(=O)(=O)N3CC(C(=O)N(C)C4CCN(C)CC4)c4ccccc43)cccc2c1 (racemic)	–
–	COc1ccc(S(=O)(=O)N2C[C@H](C(=O)N3CCCNCC3)c3ccccc32)c2ccccc12	microsomal CLint [2]: 105 µL/min/mg; bioavailability [3]: 23.5%; half-life [4]: 1.9 h; fraction unbound [5]: 0.006; fraction unbound [6]: 0.029; Ki [7]: 1260 nM; Vd [8]: 1.9 L/kg; clearance [9]: 16.5 mL/min/kg; microsomal CLint [10]: 69 µL/min/mg; Papp A→B [11]: < 2.2 ×10⁻⁶ cm/s; CL [12]: 11 µL/min; CL [13]: 7 µL/min; Papp B→A [14]: 4.7 ×10⁻⁶ cm/s
50.1	CN1CCC(N(C)C(=O)C2CN(S(=O)(=O)c3ccc4c(c3)OCCO4)c3ccccc32)CC1 (racemic)	–
20	CCN(CC)CCNC(=O)C1CN(S(=O)(=O)c2ccc(OC)c3ccccc23)c2ccccc21 (racemic)	–
100	COc1cc(C)c(S(=O)(=O)N2CC(C(=O)N(C)C3CCN(C)CC3)c3ccccc32)c(C)c1C (racemic)	–
25.1	CN1CCC(N(C)C(=O)C2CN(S(=O)(=O)c3ccc4ccccc4c3)c3ccccc32)CC1 (racemic)	–
31.6	CN1CCC(N(C)C(=O)C2CN(S(=O)(=O)c3cccc(-c4ccccc4)c3)c3ccccc32)CC1 (racemic)	–
25.1	CN1CCC(N(C)C(=O)C2CN(S(=O)(=O)c3cccc(C(F)(F)F)c3)c3ccccc32)CC1 (racemic)	–
7.94	COc1ccc(S(=O)(=O)N2CC(C(=O)N(C)C3CCN(C)CC3)c3ccccc32)c2ccccc12 (racemic)	–
158	COc1ccc(S(=O)(=O)N2CC(C(=O)N3CC(N)C3)c3ccccc32)c2ccccc12 (racemic)	–
63.1	COc1cccc(N2CCN(C(=O)C3CN(S(=O)(=O)c4ccc(OC)c5ccccc45)c4ccccc43)CC2)c1 (racemic)	–
126	CN1CCC(N(C)C(=O)C2CN(S(=O)(=O)c3ccc(-c4ccccc4)cc3)c3ccccc32)CC1 (racemic)	–
100	COc1ccc(S(=O)(=O)N2CC(C(=O)N(C)C3CCN(C)CC3)c3ccccc32)c(C)c1C (racemic)	–
79.4	COc1ccc(S(=O)(=O)N2CC(C(=O)N3CC(CN)C3)c3ccccc32)c2ccccc12 (racemic)	–
5.01	CN1CCC(N(C)C(=O)C2CN(S(=O)(=O)c3cccc4c(Cl)cccc34)c3ccccc32)CC1 (racemic)	–
31.6	CN1CCC(N(C)C(=O)C2CN(S(=O)(=O)c3cccc4ccccc34)c3ccccc32)CC1 (racemic)	–
316	CN1CCC(N(C)C(=O)C2CN(S(=O)(=O)c3cccs3)c3ccccc32)CC1 (racemic)	–
20	CN1CCC(N(C)C(=O)C2CN(S(=O)(=O)c3ccc(OC(F)(F)F)cc3)c3ccccc32)CC1 (racemic)	–
126	CN1CCC(N(C)C(=O)C2CN(S(=O)(=O)c3cccc4nsnc34)c3ccccc32)CC1 (racemic)	–
25.1	COc1ccc(S(=O)(=O)N2CC(C(=O)NC3CCN(C)CC3)c3ccccc32)c2ccccc12 (racemic)	–
63.1	Cc1c(S(=O)(=O)N2CC(C(=O)N(C)C3CCN(C)CC3)c3ccccc32)sc2ccc(Cl)cc12 (racemic)	–
1.26	COc1ccc(S(=O)(=O)N2CC(C(=O)N3CCCNCC3)c3ccccc32)c2ccccc12 (racemic)	–
79.4	CCN(CC)CCCNC(=O)C1CN(S(=O)(=O)c2ccc(OC)c3ccccc23)c2ccccc21 (racemic)	–
31.6	COc1ccc(S(=O)(=O)N2CC(C(=O)NCCCN3CCOCC3)c3ccccc32)c2ccccc12 (racemic)	–
316	CN1CCC(N(C)C(=O)C2CN(S(=O)(=O)c3ccccc3)c3ccccc32)CC1 (racemic)	–
50.1	COc1ccc(S(=O)(=O)N2CC(C(=O)NC3CCN(Cc4ccccc4)CC3)c3ccccc32)c2ccccc12 (racemic)	–
25.1	CN1CCC(N(C)C(=O)C2CN(S(=O)(=O)c3ccc(C(F)(F)F)cc3)c3ccccc32)CC1 (racemic)	–
79.4	COc1ccc(S(=O)(=O)N2CC(C(=O)NCCCn3ccnc3)c3ccccc32)c2ccccc12 (racemic)	–
7.94	COc1ccc(S(=O)(=O)N2CC(C(=O)N3CCNCC3)c3ccccc32)c2ccccc12 (racemic)	–

Compound	Ki [1] [nM]	also measured
COc1ccc(S(=O)(=O)N2CC(C(=O)NC3CC4CCC(C3)N4C)c3ccccc32)c2ccccc12 (racemic)	31.6	–
